The results in this text go back to ChEMBL document CHEMBL1131468, “Rigid phencyclidine analogues. Binding to the phencyclidine and sigma 1 receptors” (J Med Chem, 1998).

The target of test [1] is Sigma non-opioid intracellular receptor 1 (Rattus norvegicus, UniProt Q9R0C9). In words: Inhibition of [3H]NANM binding to sigma receptor obtained from tissue homogenate preparation of fresh whole rat brain minus cerebellum. It is filed as tissue-based. A digest of the protocol:
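Radioligand displacement in homogenate of fresh whole rat brain minus cerebellum. The PCP site was labelled with [3H]TCP and the sigma site with [3H]NANM. IC50 values were read from inhibition curves and converted to Ki with the Cheng-Prusoff equation. Experiments were run in triplicate and reported as mean ± standard deviation of three experiments.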

Test [2] is described as follows: Inhibition of [3H]-TCP binding to PCP receptor obtained from tissue homogenate preparation of fresh whole rat brain minus cerebellum.

Chain of Sigma non-opioid intracellular receptor 1 (Q9R0C9 whole entry): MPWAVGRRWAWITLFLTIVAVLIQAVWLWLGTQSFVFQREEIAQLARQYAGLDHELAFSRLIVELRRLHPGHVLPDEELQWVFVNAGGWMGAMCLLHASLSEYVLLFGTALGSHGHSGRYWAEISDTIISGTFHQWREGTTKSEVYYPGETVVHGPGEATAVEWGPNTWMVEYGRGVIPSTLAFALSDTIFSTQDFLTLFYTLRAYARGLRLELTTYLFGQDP

As a reminder, the IC50 is the concentration needed to halve the response being measured. Read a low IC50 as greater potency. Take `c1ccc2c(c1)C1CCCCC21N1CCCCC1` (stereo not given): the half-maximal inhibitory concentration (IC50) in test [1] stood at 0.33 µM.

For the molecule `c1ccc2c(c1)C1CCC2(N2CCCCC2)CC1`, the IC50 in test [1] was 0.319 µM.

Turning to `O=C(OCCN1CCOCC1)C1(c2ccccc2)CCCCC1`, the IC50 in test [1] turned out to be 0.044 µM. `c1ccc2c(c1)C1CCC2(N2CCCCC2)C1` (stereo not given): the IC50 in test [1] amounted to 0.365 µM.

In test [2], `c1ccc(C2(N3CCCCC3)CCCCC2)cc1` [PHENCYCLIDINE] had an IC50 of 0.091 µM.
